# Assays:
# [1] = Cytotoxicity against human EH118MG cells after 3 days by trypan blue exclusion technique; assay type: functional; details: 72 h, read-out: ED50 (the source's name)
# Method in brief: (§1)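 Tumor cells were mixed on day 0 with sterile drug at 1–100 µg/ml (from 1 mM stock in 0.05% Tween 80 water) in growth medium, 1 ml final. Cells were counted on day 3, while growth was still logarithmic. The concentration killing 50% of cells was read from a semilog plot.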
# L1210 = test: Cytotoxicity against mouse L1210 cells after 3 days by trypan blue exclusion technique; assay type: functional; details: L1210, 72 h, read-out: ED50 (the source's name); method in brief: as §1
# [2] = Cytotoxicity against human TE-418 cells after 3 days by trypan blue exclusion technique; assay type: functional; details: TE-418, 72 h, read-out: ED50 (the source's name); method in brief: as §1
# [3] = Cytotoxicity against human MB9812 cells after 3 days by trypan blue exclusion technique; assay type: functional; details: MB9812, 72 h, read-out: ED50 (the source's name); method in brief: as §1
# [4] = Cytotoxicity against human TMOLT3 cells after 3 days by trypan blue exclusion technique; assay type: functional; details: MOLT-3, 72 h, read-out: ED50 (the source's name); method in brief: as §1
# SW480 = test: Cytotoxicity against human SW480 cells after 3 days by trypan blue exclusion technique; assay type: functional; details: SW480, 72 h, read-out: ED50 (the source's name); method in brief: as §1
# [5] = Cytotoxicity against human HeLaS3 cells after 3 days by trypan blue exclusion technique; assay type: functional; details: HeLa S3, 72 h, read-out: ED50 (the source's name); method in brief: as §1
# KB = test: Cytotoxicity against human KB cells after 3 days by trypan blue exclusion technique; assay type: functional; details: 72 h, read-out: ED50 (the source's name); method in brief: as §1
# Mus musculus [6] = test: Hypolipidemic activity in CF1 mouse assessed as serum cholesterol level at 150 mg/kg/day administered for 16 days measured on day 9 relative to control; assay type: functional
# Method in brief: (§2)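 Male CF1 mice (28 g) were dosed daily for 16 days, with drug suspended in 1% carboxymethylcellulose. On days 9 and 16 blood was drawn from the tail vein and serum spun at 3000 g for 3 min. Total cholesterol was measured by the Liebermann-Burchard reaction and triglyceride by a commercial kit. Results are percent of vehicle control, n = 6, mean ± SD, Student's t-test.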
# Mus musculus [7] = test: Hypolipidemic activity in CF1 mouse assessed as serum triglyceride level at 150 mg/kg/day administered for 16 days measured on day 16 relative to control
# Mus musculus [8] = test: Hypolipidemic activity in CF1 mouse assessed as serum triglyceride level at 150 mg/kg/day administered for 16 days measured on day 16 relative to control; assay type: functional; method in brief: as §2
# Mus musculus [9] = test: Antiinflammatory activity against CF1 mouse assessed as inhibition of carrageenan-induced paw edema at 10 mg/kg administered 30 mins before carrageenan challenge measured after 3 hrs relative to control; assay type: functional
# Method in brief: (§3)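 CF1 male mice (ca. 25 g) got drug ip in 0.05% Tween 80 water twice, 3 h and 30 min before 0.2 ml of 1% carrageenan in 0.9% saline was injected into the right hind plantar surface. The left foot got saline as baseline. After 3 h both feet were cut off at the ankle and paw weight gain was compared; results are percent inhibition, n = 6, mean ± SD.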
# Mus musculus [10] = test: Hypolipidemic activity in CF1 mouse assessed as serum cholesterol level at 8 mg/kg/day, ip administered for 16 days measured on day 16 relative to control; assay type: functional; details: route intraperitoneal; method in brief: as §2
# Mus musculus [11] = test: Hypolipidemic activity in CF1 mouse assessed as serum cholesterol level at 8 mg/kg/day, ip administered for 16 days measured on day 16 relative to control
# Mus musculus [12] = test: Antiinflammatory activity against CF1 mouse assessed as inhibition of carrageenan-induced paw edema at 8 mg/kg/day, ip administered 30 mins before carrageenan challenge measured after 3 hrs relative to control; assay type: functional; details: route intraperitoneal; method in brief: as §3
# Mus musculus [13] = test: Hypolipidemic activity in CF1 mouse assessed as serum cholesterol level at 8 mg/kg/day, ip administered for 16 days measured on day 9 relative to control; assay type: functional; details: route intraperitoneal; method in brief: as §2
# Ehrlich = test: In vivo antineoplastic activity against mouse Ehrlich ascite carcinoma cells xenografted in CF1 mouse assessed as inhibition of tumor growth at 8 mg/kg/day after 9 days relative to control; assay type: functional; details: 216 h
# Method in brief: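 On day 0, CF1 male mice (ca. 25 g) received 2 × 10^6 Ehrlich ascites cells ip in isotonic saline. Drug in 0.05% Tween 80 water was given at 8 mg/kg/day on days 1–9. On day 10 ascites fluid was collected, and volume and packed-cell volume per animal were used to calculate percent tumor growth inhibition; n = 6, mean ± SD.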
# Mus musculus [14] = test: Toxicity in CF1 mouse assessed as change in CNS and motor activity at 8 mg/kg/day administered in multiple doses for 16 days; assay type: organism-based; details: in vivo, 384 h
# Method in brief: (§4)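 During 16 days of multiple ip dosing at 8 mg/kg/day, mice were watched for body weight loss, food consumption, and behavioral, CNS and motor activity.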
# Mus musculus [15] = test: Toxicity in CF1 mouse assessed as change in food consumption at 8 mg/kg/day administered in multiple doses for 16 days; assay type: organism-based; details: in vivo, 384 h; method in brief: as §4
# Mus musculus [16] = test: Toxicity in CF1 mouse assessed as behavioral changes at 8 mg/kg/day administered in multiple doses for 16 days; assay type: organism-based; details: in vivo, 384 h; method in brief: as §4
# Mus musculus [17] = test: Toxicity in CF1 mouse assessed as body weight loss at 8 mg/kg/day administered in multiple doses for 16 days; assay type: organism-based; details: in vivo, 384 h; method in brief: as §4
# Mus musculus [18] = test: Antiinflammatory activity against CF1 mouse assessed as inhibition of carrageenan-induced paw edema at 50 mg/kg administered 30 mins before carrageenan challenge measured after 3 hrs relative to control; assay type: functional; method in brief: as §3
Compound,EC50 [1] [µg/mL],EC50 (L1210) [µg/mL],EC50 [2] [µg/mL],EC50 [3] [µg/mL],EC50 [4] [µg/mL],EC50 (SW480) [µg/mL],EC50 [5] [µg/mL],EC50 (KB) [µg/mL],Activity (Mus musculus [10]) [%],Activity (Mus musculus [11]) [%],inhibition in vivo at 8 mg/kg/day (Mus musculus [12]) [%],Activity (Mus musculus [13]) [%],inhibition in vivo at 8 mg/kg/day (Ehrlich) [%],also measured
NC(=O)NO [HYDROXYUREA],2.27,2.67,7.54,7.37,3.18,4.79,1.96,5.29,,,,,,
CCOC(=O)C(C)(C)Oc1ccc(Cl)cc1 [CLOFIBRATE],,,,,,,,,,,,,,Activity (Mus musculus [6]): 88%; Activity (Mus musculus [7]): 75%; Activity (Mus musculus [8]): 75%
COc1ccc2c(c1)c(CC(=O)O)c(C)n2C(=O)c1ccc(Cl)cc1 [INDOMETHACIN],,,,,,,,,,,,,,inhibition in vivo at 10 mg/kg (Mus musculus [9]): 78%
COc1cc([C@@H]2c3c(oc4cc(O)cc(O)c4c3=O)-c3cc(O)c(O)cc3[C@@H]2CO)ccc1O [NEOHYDNOCARPIN],4.07,3.29,2.49,4.53,3.05,2.03,2.12,1.06,79,79,6,85,43.1,
COc1cc([C@H]2Oc3cc(-c4cc(=O)c5c(O)cc(O)cc5o4)ccc3O[C@@H]2CO)ccc1O [HYDNOCARPIN],2.59,3.65,2.14,8.18,2.94,2,2.02,1.15,62,62,42,83,84.8,
O=c1[nH]cc(F)c(=O)[nH]1 [FLUOROURACIL],1.28,1.41,,5.64,2.14,3.09,2.47,1.25,,,,,,
COc1cc(/C=C(\CO)c2cc([C@H]3Oc4cc(-c5cc(=O)c6c(O)cc(O)cc6o5)ccc4O[C@@H]3CO)cc(OC)c2O)ccc1O [HYDNOWIGHTIN],5.02,3.07,2.5,7.49,4.33,2.38,3.01,1.96,59,59,24,80,12.1,Activity (Mus musculus [14]): Non-toxic; Activity (Mus musculus [15]): Non-toxic; Activity (Mus musculus [16]): Non-toxic; Activity (Mus musculus [17]): Non-toxic
CCCCC1C(=O)N(c2ccccc2)N(c2ccccc2)C1=O [PHENYLBUTAZONE],,,,,,,,,,,,,,inhibition in vivo at 50 mg/kg (Mus musculus [18]): 47%
Nc1ccn([C@@H]2O[C@H](CO)[C@@H](O)[C@@H]2O)c(=O)n1 [CYTARABINE],1.88,2.76,,4.6,2.67,3.42,2.13,2.84,,,,,,
